Experimental data reported in ChEMBL document CHEMBL1124650, “Structure-activity relationships among methoctramine-related polymethylene tetraamines. Chain-length and substituent effects on M-2 muscarinic receptor blocking activity” (J Med Chem, 1989).

Legend:
Conditions in all cases: read-out: pA2 (converted)
[1] = target: T1, Muscarinic acetylcholine receptor M3 (Cavia porcellus, UniProt Q8VH26); assay: (§1) Antagonist potency against carbachol induced contractions of isolated guinea pig ileum Muscarinic acetylcholine receptor; assay type: functional, tissue-based
T1 sequence (Q8VH26 whole entry): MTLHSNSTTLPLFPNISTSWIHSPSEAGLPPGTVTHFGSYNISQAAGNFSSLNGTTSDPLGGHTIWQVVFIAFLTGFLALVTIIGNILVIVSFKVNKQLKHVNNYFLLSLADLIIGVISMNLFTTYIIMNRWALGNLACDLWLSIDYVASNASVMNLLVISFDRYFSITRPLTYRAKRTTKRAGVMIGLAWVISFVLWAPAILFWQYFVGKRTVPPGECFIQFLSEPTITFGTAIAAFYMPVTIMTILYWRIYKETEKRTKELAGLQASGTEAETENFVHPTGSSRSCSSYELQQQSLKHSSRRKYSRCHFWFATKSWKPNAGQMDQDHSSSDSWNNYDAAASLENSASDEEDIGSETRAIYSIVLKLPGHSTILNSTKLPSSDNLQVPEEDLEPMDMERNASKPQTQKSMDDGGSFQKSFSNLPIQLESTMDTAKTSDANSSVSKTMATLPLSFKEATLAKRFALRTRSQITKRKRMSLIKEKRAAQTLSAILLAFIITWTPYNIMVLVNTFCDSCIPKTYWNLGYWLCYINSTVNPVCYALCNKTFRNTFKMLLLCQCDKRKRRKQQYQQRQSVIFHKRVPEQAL

[2] = target: Muscarinic acetylcholine receptor M2 (Cavia porcellus); assay: Antagonist potency against muscarinic receptors was assed by antagonism of carbachol induced inhibition of electrically stimulated guinea pig atria
[3] = target: Muscarinic acetylcholine receptor M2 (Cavia porcellus); assay: Antagonist potency against carbachol induced inhibition of electrically stimulated guinea pig atria Muscarinic acetylcholine receptor
[4] = target: T1, Muscarinic acetylcholine receptor M3; assay: as §1; assay type: functional, tissue-based; remark: listed apart in the source
How it was run: (§2)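 Mounted in PSS at 37 °C with isotonic recording and 30 min equilibration. Carbachol curves (0.01-10 μM) were run at 30-min intervals, the second serving as control. A repeat curve followed 30 min antagonist incubation. pA2 came from Schild plots constrained to slope -1.0, using three antagonist concentrations each tested ≥5 times.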

[5] = target: Muscarinic acetylcholine receptor M2 (Cavia porcellus); assay: Antagonist potency against carbachol induced inhibition of electrically stimulated guinea pig atria Muscarinic acetylcholine receptor; remark: listed apart in the source
[6] = target: Muscarinic acetylcholine receptor M2 (Cavia porcellus); assay: as above; remark: listed apart in the source
[7] = target: T1, Muscarinic acetylcholine receptor M3; assay: Antagonist potency against carbachol induced contractions of isolated guinea pig ileum Muscarinic acetylcholine receptor; Inactive up to 10 uM; assay type: functional, tissue-based; how it was run: as §2

Row | SMILES | Kb [3] | Kb [4] | further results
1 | COc1ccccc1CNCCCCCCN(C)CCCCCCCCN(C)CCCCCCNCc1ccccc1OC | – | – | Kb [1]: 417 nM; Kb [2]: 10.2 nM
2 | c1ccc(CNCCCCCCNCCCCCCCCNCCCCCCNCc2ccccc2)cc1 | 83.2 nM | 2190 nM | –
3 | O=[N+]([O-])c1ccc(CNCCCCCCNCCCCCCCCNCCCCCCNCc2ccc([N+](=O)[O-])cc2)cc1 | 95.5 nM | 1320 nM | –
4 | COc1ccccc1CNCCCCCCNCCCCCCCCCCCCCCNCCCCCCNCc1ccccc1OC | – | 1410 nM | –
5 | COc1ccccc1CN(C)CCCCCCNCCCCCCCCNCCCCCCN(C)Cc1ccccc1OC | – | – | Kb [1]: > 10000 nM; Kb [2]: 166 nM
6 | Cc1ccc(CNCCCCCCNCCCCCCCCNCCCCCCNCc2ccc(C)cc2)cc1 | 166 nM | 2340 nM | –
7 | Clc1cccc(CNCCCCCCNCCCCCCCCNCCCCCCNCc2cccc(Cl)c2)c1 | – | 2290 nM | Kb [6]: 186 nM
8 | COc1ccccc1CNCCCCCNCCCCCCCCNCCCCCNCc1ccccc1OC | 162 nM | 2450 nM | –
9 | COc1ccccc1CNCCCCCCNCCCCCCCCCCCCCNCCCCCCNCc1ccccc1OC | 95.5 nM | 1230 nM | –
10 | c1cncc(CNCCCCCCNCCCCCCCCNCCCCCCNCc2cccnc2)c1 | – | – | Kb [1]: 4900 nM; Kb [2]: 288 nM
11 | c1ccc(CNCCCCCCNCCCCCCCCNCCCCCCNCc2ccccn2)nc1 | – | – | Kb [1]: 3310 nM; Kb [2]: 53.7 nM
12 | COc1ccc(CNCCCCCCNCCCCCCCCNCCCCCCNCc2ccc(OC)cc2)cc1 | 141 nM | 2750 nM | –
13 | Cc1ccc(CNCCCCCCNCCCCCCCCNCCCCCCNCc2ccc(C)o2)o1 | – | – | Kb [1]: 708 nM; Kb [2]: 8.91 nM
14 | COc1ccccc1CN(C)CCCCCCN(C)CCCCCCCCN(C)CCCCCCN(C)Cc1ccccc1OC | – | – | Kb [7]: > 10000 nM; Kb [2]: 162 nM
15 | COc1cccc(CNCCCCCCNCCCCCCCCNCCCCCCNCc2cccc(OC)c2)c1 | 151 nM | 3890 nM | –
16 | COc1ccccc1CNCCCCCCNCCCCCCCCNCCCCCCNCc1ccccc1OC [METHOCTRAMINE] | – | 832 nM | –

Further lines, with some results ahead:

Row | Kb [3] | Kb [4] | SMILES | further results
17 | 66.1 nM | 2820 nM | Clc1ccccc1CNCCCCCCNCCCCCCCCNCCCCCCNCc1ccccc1Cl | –
18 | – | 851 nM | c1coc(CNCCCCCCNCCCCCCCCNCCCCCCNCc2ccco2)c1 | Kb [5]: 9.12 nM
19 | 129 nM | 2400 nM | Fc1ccc(CNCCCCCCNCCCCCCCCNCCCCCCNCc2ccc(F)cc2)cc1 | –
20 | 37.2 nM | 2290 nM | COc1ccccc1CNCCCCCCNCCCCCCCCCCCNCCCCCCNCc1ccccc1OC | –
21 | 58.9 nM | 2000 nM | Cc1ccccc1CNCCCCCCNCCCCCCCCNCCCCCCNCc1ccccc1C | –
22 | 26.9 nM | 589 nM | CSc1ccccc1CNCCCCCCNCCCCCCCCNCCCCCCNCc1ccccc1SC | –
23 | 178 nM | 2340 nM | Clc1ccc(CNCCCCCCNCCCCCCCCNCCCCCCNCc2ccc(Cl)cc2)cc1 | –
24 | 27.5 nM | 646 nM | COc1ccccc1CNCCCCCCCNCCCCCCCCNCCCCCCCNCc1ccccc1OC | –
